Data: ChEMBL document CHEMBL3751849, “Design, Synthesis, and Biological Characterization of Novel Mitochondria Targeted Dichloroacetate-Loaded Compounds with Antileukemic Activity” (J Med Chem, 2016)
Activity calls are given as the source filed them. The calls are words filed in the database; no cut-off is given here.

Columns and labels:
[1] = system: JVM-2; test: Induction of apoptosis in human JVM2 cells assessed as early apoptotic cells at 300 uM after 48 hrs by annexin V-FITC/PI-staining based FACS analysis (reference value: 1.6%); format: functional
[2] = Cell cycle arrest in human JVM2 cells assessed as accumulation at S phase at 300 uM after 48 hrs by BrdU/PI-staining based FACS analysis (reference value: 40%); format: functional; settings: JVM-2
[3] = Cytotoxicity against human MEC1 cells at 3 to 300 uM after 48 hrs by MTT assay; format: cell-based; settings: mec1, 48 h
Outline: (§1)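 Cells seeded at 1 × 10^6 cells/mL. JVM-2, MAVER and HL-60 were grown in RPMI-1640; MEC-1 and MEC-2 were grown in IMDM. Primary cells were grown in RPMI-1640. All media carried 10% FBS, L-glutamine and penicillin/streptomycin. Test agents were added at 3–300 μM, and DCA at 1–30 mM.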

[4] = Cytotoxicity against human JVM2 cells at 3 to 300 uM after 48 hrs by MTT assay; format: cell-based; settings: jvm-2, 48 h; outline: as §1
[5] = Cytotoxicity against human HL60 cells at 3 to 300 uM after 48 hrs by MTT assay; format: cell-based; settings: hl-60, 48 h; outline: as §1
[6] = Cytotoxicity against human MEC2 cells at 3 to 300 uM after 48 hrs by MTT assay; format: cell-based; settings: mec2, 48 h; outline: as §1
[7] = Cytotoxicity against human Maver1 cells at 3 to 300 uM uM after 48 hrs by MTT assay; format: cell-based; settings: maver1, 48 h; outline: as §1
[8] = system: JVM-2; test: Induction of apoptosis in human JVM2 cells assessed as late apoptotic cells at 300 uM after 48 hrs by annexin V-FITC/PI-staining based FACS analysis (reference value: 11%); format: functional
[9] = system: Leukemia cell; test: Reduction in basal oxygen consumption rate of mitochondria in human leukemia cells at 300 uM after 3 hrs by seahorse analyzer; format: functional
Outline: (§2)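 Leukemic cells were treated for 3 h at 300 μM, then plated at 3 × 10^5 cells/well on poly-L-lysine. They were held 1 h at 37 °C without CO2 and run on an XFe96 Mito stress test. Additions were made sequentially: oligomycin 1.0 μM, FCCP 1.0 μM, then antimycin A plus rotenone at 1.0 μM each. OCR was expressed as pmol O2/min and normalized to cell number. Coupling efficiency and spare capacity were calculated after subtracting non-mitochondrial OCR. Data are from six independent experiments.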

[10] = Induction of apoptosis in human primary B-CLL cells assessed as late apoptotic cells at 300 uM after 48 hrs by annexin V-FITC/PI-staining based FACS analysis (reference value: 8.5%); format: functional
[11] = system: MEC1; test: (§3) Cytotoxicity against human MEC1 cells after 48 hrs by MTT assay; format: functional, cell-based; outline: as §1
[12] = as §3; format: functional, cell-based; settings: MEC1, 48 h; outline: as §1
[13] = system: Maver1; test: (§4) Cytotoxicity against human Maver1 cells after 48 hrs by MTT assay; format: functional, cell-based; outline: as §1
[14] = as §4; format: functional, cell-based; settings: Maver1, 48 h; outline: as §1
[15] = system: JVM-2; test: (§5) Cytotoxicity against human JVM2 cells after 48 hrs by MTT assay; format: functional, cell-based; outline: as §1
[16] = as §5; format: functional, cell-based; settings: JVM-2, 48 h; outline: as §1
[17] = system: PBMC; test: Cytotoxicity against human PBMC cells after 48 hrs by MTT assay; format: cell-based; outline: as §1
[18] = system: HL-60; test: (§6) Cytotoxicity against human HL60 cells after 48 hrs by MTT assay; format: functional, cell-based; outline: as §1
[19] = as §6; format: functional, cell-based; settings: HL-60, 48 h; outline: as §1
[20] = system: MEC2; test: (§7) Cytotoxicity against human MEC2 cells after 48 hrs by MTT assay; format: functional, cell-based; outline: as §1
[21] = as §7; format: functional, cell-based; settings: MEC2, 48 h; outline: as §1
[22] = Upregulation of p21 mRNA expression in human primary B-CLL cells at 300 uM after 24 to 48 hrs by qRT-PCR analysis; format: functional, cell-based
[23] = system: Leukemia cell; test: Reduction in mitochondrial spare respiratory capacity in human leukemia cells pretreated at 300 uM for 3 hrs followed by antimycin A/rotenone addition by seahorse analyzer; format: functional, cell-based; outline: as §2
[24] = system: Plasma; test: Retention time in BALB/c mouse plasma at 57 mg/kg, sc after 4 hrs by HPLC-MS analysis; format: ADME, organism-based; settings: in vivo
Outline: (§8)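 Female BALB/c mice, 8 weeks old (n = 12), received one sc dose of 57 mg/kg in 200 μL PBS/25% DMSO. Tail-vein blood was drawn at 1, 2.5, 4, 5.5, 7, 16 and 24 h, and plasma was stored at −80 °C. Plasma (100 μL) was diluted in 300 μL acetonitrile/water/TFA and filtered. It was then analysed by nano-HPLC-MS on a C-18 column, using a 15-min water-to-acetonitrile gradient with 0.1% formic acid.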

[25] = system: Plasma; test: Metabolic stability in BALB/c mouse plasma assessed as compound remaining at 57 mg/kg, sc after >5 hrs by HPLC-MS analysis; format: ADME, organism-based; settings: in vivo; outline: as §8
[26] = system: Leukemia cell; test: Reduction in mitochondrial coupling efficiency in human leukemia cells pretreated at 300 uM for 3 hrs followed by antimycin A/rotenone addition by seahorse analyzer; format: functional, cell-based; outline: as §2
[27] = Induction of apoptosis in human primary B-CLL cells assessed as early apoptotic cells at 300 uM after 48 hrs by annexin V-FITC/PI-staining based FACS analysis (reference value: 10.7%); format: functional
[28] = system: Plasma; test: Drug metabolism in BALB/c mouse plasma at 57 mg/kg, sc after >5 hrs by HPLC-MS analysis; format: ADME, organism-based; settings: in vivo; outline: as §8
[29] = system: Leukemia cell; test: Reduction in maximal oxygen consumption rate of mitochondria in human leukemia cells pretreated at 300 uM for 3 hrs followed by FCCP addition by seahorse analyzer; format: functional; outline: as §2
[30] = system: B-CLL; test: Induction of p21 protein level in human primary B-CLL cells at 300 uM after 24 to 48 hrs by Western blot analysis; format: functional, cell-based
Outline: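 Primary B-CLL patient cells treated 24 or 48 h, lysed and analysed by Western blot using anti-p21 (C-19) antibody to detect p21 protein induction.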

[31] = system: JVM-2; test: Induction of apoptosis in human JVM2 cells assessed as early apoptotic cells at 10 mM after 48 hrs by annexin V-FITC/PI-staining based FACS analysis (reference value: 1.6%); format: functional
Outline: (§9)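 JVM-2 cells seeded at 1 × 10^6 cells/mL in RPMI-1640 with 10% FBS and treated 48 h. Annexin V-FITC/PI staining read by flow cytometry, giving percentage of apoptotic leukemic cells. Mean ± SD of at least three independent experiments; p < 0.05 versus untreated cultures.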

[32] = system: JVM-2; test: Induction of apoptosis in human JVM2 cells assessed as late apoptotic cells at 10 mM after 48 hrs by annexin V-FITC/PI-staining based FACS analysis (reference value: 11%); format: functional; outline: as §9
[33] = Cell cycle arrest in human JVM2 cells assessed as accumulation at S phase at 30 mM after 48 hrs by BrdU/PI-staining based FACS analysis (reference value: 40%); format: functional; settings: JVM-2
[34] = Induction of apoptosis in human primary B-CLL cells assessed as early apoptotic cells at 30 mM after 48 hrs by annexin V-FITC/PI-staining based FACS analysis (reference value: 10.7%); format: functional
[35] = Induction of apoptosis in human primary B-CLL cells assessed as late apoptotic cells at 30 mM after 48 hrs by annexin V-FITC/PI-staining based FACS analysis (reference value: 8.5%); format: functional
[36] = Cytotoxicity against human Maver1 cells at 30 uM after 48 hrs by MTT assay; format: cell-based; settings: maver1, 48 h; outline: as §1
[37] = Cytotoxicity against human MEC1 cells at 30 uM after 48 hrs by MTT assay; format: cell-based; settings: mec1, 48 h; outline: as §1
[38] = Cytotoxicity against human JVM2 cells at 30 uM after 48 hrs by MTT assay; format: cell-based; settings: jvm-2, 48 h; outline: as §1
[39] = Cytotoxicity against human HL60 cells at 30 uM after 48 hrs by MTT assay; format: cell-based; settings: hl-60, 48 h; outline: as §1
[40] = Cytotoxicity against human MEC2 cells at 30 uM after 48 hrs by MTT assay; format: cell-based; settings: mec2, 48 h; outline: as §1

| SMILES | Activity [1] [%] | Activity [2] [%] | Activity [3] | Activity [4] | Activity [5] | Activity [6] | Activity [7] | Activity [8] [%] | Activity [9] | IC50 [12] [µM] | IC50 [14] [µM] | IC50 [16] [µM] | IC50 [19] [µM] | IC50 [21] [µM] | Activity [22] | Activity [30] | other results |
| --- | --- | --- | --- | --- | --- | --- | --- | --- | --- | --- | --- | --- | --- | --- | --- | --- | --- |
| CC(C)(C)OC(=O)NCCN(CCNC(=O)OC(C)(C)C)CCNC(=O)OC(C)(C)C | 1.3 | 41 | Non-toxic | Non-toxic | Non-toxic | Non-toxic | Non-toxic | 10.9 | – | – | – | – | – | – | – | – | – |
| C[N+](CCNC(=O)C(Cl)Cl)(CCNC(=O)C(Cl)Cl)CCNC(=O)C(Cl)Cl | – | – | – | – | – | – | – | – | inactive | – | – | – | – | – | – | – | – |
| O=C(NCCN(CCNC(=O)C(Cl)Cl)CCNC(=O)C(Cl)Cl)C(Cl)Cl | 1.1 | 22 | – | – | – | – | – | 25.5 | Active | 400 | 550 | 410 | 340 | 370 | Active | Active | Activity [10]: 42.8%; Activity [11]: Dose-dependent effect; Activity [13]: Dose-dependent effect; Activity [15]: Dose-dependent effect; IC50 [17]: 1260 µM; Activity [18]: Dose-dependent effect; Activity [20]: Dose-dependent effect; Activity [23]: Active; Retention_time [24]: 0.455 min; Stability [25]: Stable; Activity [26]: Active; Activity [27]: 14.4%; Drug metabolism [28]: metabolite_notdetected; Activity [29]: Active |
| O=C(O)C(Cl)Cl [DICHLOROACETIC ACID] | – | – | – | – | – | – | – | – | – | 8290 | 11800 | 11500 | 13900 | 12200 | Active | Active | Activity [31]: 2.8%; Activity [32]: 26.8%; Activity [33]: 15%; Activity [34]: 20.7%; Activity [35]: 45.4% |
| CC(C)(C)OC(=O)NCC[N+](C)(CCNC(=O)OC(C)(C)C)CCNC(=O)OC(C)(C)C.[I-] | – | – | Non-toxic | Non-toxic | Non-toxic | Non-toxic | Non-toxic | – | – | – | – | – | – | – | – | – | – |
| CC(=O)OCC(COC(C)=O)(COC(C)=O)NC(=O)CCCCC[P+](c1ccccc1)(c1ccccc1)c1ccccc1.[Br-] | – | – | – | – | – | – | – | – | – | – | – | – | – | – | – | – | Activity [36]: Toxic; Activity [37]: Toxic; Activity [38]: Toxic; Activity [39]: Toxic; Activity [40]: Toxic |
